Screening data (PubChem)
PDI turbidity – blocks human protein disulfide isomerase activity; 350,000 tested, 0.052% active; inhibition, % at 10 µM; P07237; PDI insulin aggregation turbidity, A650, 90 min; AID 588391;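 active means mean inhibition across replicates of 30% or more, whatever share of single replicates reach that level; inconclusive means mean inhibition below 30% while every single replicate reaches 30%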
Target sequence (P07237 whole entry, looked up): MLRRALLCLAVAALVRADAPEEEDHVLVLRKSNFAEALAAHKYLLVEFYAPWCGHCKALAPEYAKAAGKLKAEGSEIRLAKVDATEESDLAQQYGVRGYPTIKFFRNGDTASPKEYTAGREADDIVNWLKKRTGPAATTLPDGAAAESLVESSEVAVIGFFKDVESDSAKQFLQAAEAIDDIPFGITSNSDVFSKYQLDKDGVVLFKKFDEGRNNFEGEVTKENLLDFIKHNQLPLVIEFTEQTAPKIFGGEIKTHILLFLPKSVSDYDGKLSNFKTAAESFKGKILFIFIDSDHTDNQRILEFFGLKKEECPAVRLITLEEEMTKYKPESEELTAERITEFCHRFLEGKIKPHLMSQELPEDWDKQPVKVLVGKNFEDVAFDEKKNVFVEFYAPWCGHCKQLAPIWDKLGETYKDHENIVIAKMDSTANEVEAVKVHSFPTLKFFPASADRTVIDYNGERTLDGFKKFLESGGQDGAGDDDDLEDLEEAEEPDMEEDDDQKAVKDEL
PglD inh – PglD (C. jejuni) enzyme inhibition; purified PglD enzyme, DTNB colorimetric CoA detection; AID 602405; inhibition, % at 12.5 µM; 360,000 tested, 0.098% active; in the data active means inhibition above about 16%, passing the limit was not always enough; inconclusive means no clear call, values can overlap the other calls
PvdQ acylase – blocks Pseudomonas aeruginosa PvdQ acylase activity. purified PvdQ acylase, fluorescence plate reader. inhibition, % at 10 µM. 340,000 tested, 0.063% active; in the data active means inhibition above about 30%, passing the limit was not always enough; inconclusive means no clear call, values can overlap the other calls
miR122 inh – miR-122 inhibition in Huh7 cells. Huh7 miR-122 Renilla luciferase sensor, 48 h; neutral wells = 0, positive control = 100. activation (reporter increase), % at 12.5 µM. 340,000 tested, 0.3% active;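 active means mean replicate activation score at least 90 and every replicate individually at or above 90; inconclusive means only one of the two criteria met; inactive means neither criterion met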;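 further: higher luciferase means less miR-122 activity so hits act as miR-122 inhibitors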
ERp5 inh – ERp5 (human) disulfide isomerase inhibition. Q15084. ERp5 insulin aggregation, absorbance 650 nm, 90 min. inhibition, % at 9.99 µM. 350,000 tested, 0.05% active;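 active means mean replicate inhibition above about 25%, with every replicate also reaching it, limit read from the data, passing the limit was not always enough; inconclusive means only one of those two criteria met; inactive means neither criterion met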
Cneo AK release – causes C. neoformans cell lysis. 360,000 tested, 0.2% active. lysis activity, % at 15 µM. adenylate kinase release luminescence, 4 h; normalised: neutral wells 0, clomiphene wells 100. AID 651654;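 active means mean lysis activity across replicates of at least 80%, whatever share of replicates individually reach that level; inactive means mean lysis activity below 80%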
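Test system: log-phase Cryptococcus neoformans yeast cells. Input: 5 × 10^6 yeast cells/mL. Medium: fresh YPD growth medium. Doses: single dose. Incubation: static 4 h at 37 °C with compound, 1 h detection. Measured by: luminescent adenylate kinase detection reagent. Read-out: signal increase indicating cell lysis. Benchmarks: Clomiphene.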
Each line names hits and unclear results; the compound was inactive in the other large screens; ! = repeats disagree; [ ] = remark or other dose. Sampled rows, rich in hits. Any-hit rate of the full collection: about 0.58%.

COc1ccc(NS(=O)(=O)c2cc(NC(=O)C3CC3)ccc2N2CCCCC2)cc1	none
Cc1cccc(NC(=O)c2ccc3c(c2)OCCO3)n1	PvdQ acylase 37.3 (no result: ERp5 inh)
COC(=O)c1c(C)oc(C)c1S(=O)(=O)NCC1CC1	miR122 inh 96.6
C[C@H](CO)N1C[C@H](C)[C@@H](CN(C)C(=O)c2ccncc2)OCCCC[C@H](C)Oc2ccc(NC(=O)Cc3ccccc3)cc2C1=O	Cneo AK release 102 (no result: PDI turbidity, PvdQ acylase)
COC(=O)c1ccc2c(=O)n(CC3CCCO3)c(SCC(=O)Nc3ccccc3Cl)nc2c1 (configuration not stated)	none (no result: ERp5 inh)
O=C1[C@@H](c2ccccc2)CC[C@@H]2C=CC[C@H]3CCN1[C@@H]32	ERp5 inh 30.8 (no result: PDI turbidity, PglD inh, PvdQ acylase, miR122 inh, Cneo AK release)
O=C(Nc1ccccc1F)N1[C@@H]2CNc3ccccc3[C@@H]2[C@@H]1CO	none (no result: PDI turbidity, PvdQ acylase)
C[C@H]1CN([C@@H](C)CO)C(=O)Cc2cc(NS(=O)(=O)c3cn(C)cn3)ccc2O[C@H]1CN(C)S(=O)(=O)c1ccc(Cl)cc1	none (no result: PDI turbidity, PvdQ acylase)
Cc1ccc(S(=O)(=O)NCC[C@@H]2CC[C@@H](NC(=O)c3cnccn3)[C@H](CO)O2)cc1	miR122 inh 101.4[16.7 µM] (no result: PDI turbidity, PvdQ acylase)
C[C@H]1CN([C@@H](C)CO)C(=O)CCCn2cc(nn2)CO[C@@H]1CN(C)Cc1ccc(C(=O)Nc2ccccc2N)cc1	none (no result: PDI turbidity, PvdQ acylase)
CCOC(=O)c1cc(S(=O)(=O)Nc2cccc(OC)c2)cn1C	miR122 inh 132
CC(C)NC(=O)Nc1ccc2c(c1)C(=O)N([C@H](C)CO)C[C@@H](C)[C@H](CN(C)Cc1ccncc1)OCCCC[C@H](C)O2	none (no result: PDI turbidity, PglD inh, PvdQ acylase, ERp5 inh, Cneo AK release)
O=C(c1cccnc1)N1CC(=O)N2[C@H](C1)[C@@H](c1ccc(C#CCC3CCCC3)cc1)[C@@H]2CO	none (no result: PDI turbidity, PglD inh, PvdQ acylase, miR122 inh, Cneo AK release)
C[C@H]1CCCCO[C@@H](CN(C)C(=O)CCCN(C)C)[C@@H](C)CN([C@@H](C)CO)C(=O)c2cc(NC(=O)Cc3ccccc3)ccc2O1	none (no result: PDI turbidity, PvdQ acylase)
O=C(c1cccnc1)N1C[C@H]2[C@@H](c3ccccc31)[C@@H](CO)N2C(=O)Nc1ccc(F)cc1	Cneo AK release 118 (no result: PDI turbidity, PvdQ acylase)
N#C/C(=C\c1ccccc1OCc1ccc(C(=O)O)cc1)C(=O)Nc1ccc(O)cc1	PDI turbidity 50.9 (no result: PglD inh, miR122 inh, Cneo AK release)
CCS(=O)(=O)NCC[C@H]1CC[C@H](NS(=O)(=O)c2cccc(F)c2)[C@H](CO)O1	Cneo AK release 110.2 (no result: PDI turbidity, PvdQ acylase, miR122 inh)
Cc1ccc(S(=O)(=O)N2CCC(C(=O)Nc3ccc(S(=O)(=O)N4CCCC4)cc3)CC2)cc1	PDI turbidity 31.6 (no result: miR122 inh)
COC(=O)c1c(C)oc(C)c1S(=O)(=O)NCc1ccc(OC)cc1	none
CCC(=O)N(C)C[C@@H]1Oc2cc(C#CC(C)(C)O)ccc2S(=O)(=O)N([C@H](C)CO)C[C@@H]1C	none (no result: PDI turbidity, PvdQ acylase)
CC(C)CC#Cc1ccc2c(c1)O[C@H](CN(C)C(=O)C1CCCCC1)[C@H](C)CN([C@@H](C)CO)S2(=O)=O	none (no result: PDI turbidity, PvdQ acylase)
O=C(c1cccc(F)c1)N1C[C@H]2[C@@H](c3ccccc31)[C@@H](CO)N2C(=O)c1ccc(F)cc1	miR122 inh 192[16.7 µM] (no result: PDI turbidity, PvdQ acylase)
C[C@H]1CN([C@@H](C)CO)C(=O)c2cccc(NS(=O)(=O)c3ccc(F)cc3)c2O[C@@H]1CN(C)S(=O)(=O)c1ccc(Cl)cc1	none (no result: PDI turbidity, PvdQ acylase)
Cc1cc(C(=O)Nc2cccc3c2O[C@@H](CN(C)CC2CC2)[C@@H](C)CN([C@@H](C)CO)C3=O)n(C)n1	none (no result: PDI turbidity, PvdQ acylase)
CCOC(=O)c1cc(S(=O)(=O)Nc2ccc(F)cc2F)cn1C	none
Cc1cc(C(=O)Nc2ccc3c(c2)C(=O)N(C)[C@H]2CC[C@H](CC(=O)N[C@@H](C)c4ccccc4)O[C@H]2CO3)no1	none (no result: PDI turbidity, PvdQ acylase)
COc1ccc2c3c(n(C)c2c1)[C@H](CO)N(S(C)(=O)=O)CC31CCN(CC2CCCC2)CC1	ERp5 inh 60 (no result: PDI turbidity, PglD inh, PvdQ acylase, miR122 inh, Cneo AK release)
COc1ccccc1C#Cc1ccc2c(c1)O[C@H](CN(C)C(C)=O)[C@@H](C)CN([C@H](C)CO)S2(=O)=O	none (no result: PDI turbidity, PvdQ acylase)
COCCn1c(C)cc(C(=O)COC(=O)c2cc3c(s2)CCC3)c1C	miR122 inh 314.7 (no result: ERp5 inh)
COc1cccc(S(=O)(=O)Nc2ccc3c(c2)[C@H]2C[C@@H](CC(=O)NC4CCCCC4)O[C@@H](CO)[C@H]2O3)c1	Cneo AK release 101.3 (no result: PDI turbidity, PvdQ acylase)
O=C(CSc1nc(NS(=O)(=O)c2ccccc2)cc(=O)[nH]1)Nc1ccc(F)cc1	PglD inh 24.9 (no result: ERp5 inh)
COc1ccc(NS(=O)(=O)c2cc(NC(=O)c3cnc(C)cn3)ccc2N2CCCC2)cc1	none (no result: ERp5 inh)
C[C@H](O)C#Cc1cnc2c(c1)C(=O)N([C@@H](C)CO)C[C@H](C)[C@H](CN(C)CC1CCCCC1)O2	ERp5 inh 32 (no result: PDI turbidity, PvdQ acylase)
COc1ccc(C(=O)Nc2ccc3c(c2)C(=O)N(C)C[C@H](OC)[C@@H](C)CN(C(C)=O)[C@@H](C)CO3)cc1	none (no result: PDI turbidity, PvdQ acylase)
C[C@H](CO)N1C[C@H](C)[C@@H](CN(C)S(=O)(=O)c2ccc(Cl)cc2)Oc2c(NS(=O)(=O)c3ccc(F)cc3)cccc2C1=O	Cneo AK release 126.6 (no result: PDI turbidity, PvdQ acylase)
COc1ccc(C(C#N)c2nc3ccccc3nc2Cl)cc1 (configuration not stated)	none
C[C@H](O)C#Cc1ccc([C@@H]2[C@@H](CO)N3CCCCN(CC4CC4)C[C@H]23)cc1	none (no result: PDI turbidity, PvdQ acylase)
O=C(N[C@H]1C=C[C@@H](CC(=O)N2CCCCC2)O[C@@H]1CO)c1cccc(F)c1	none (no result: PDI turbidity, PvdQ acylase, miR122 inh)
O=C(NC1CCCCC1)N[C@@H]1CC[C@@H](CCNS(=O)(=O)c2ccc(Cl)cc2)O[C@@H]1CO	none (no result: PDI turbidity, PvdQ acylase, miR122 inh)
COc1ccc(CN(C)C[C@@H]2Oc3c(NC(=O)c4ccncc4)cccc3C(=O)N([C@@H](C)CO)C[C@H]2C)cc1	none (no result: PDI turbidity, PvdQ acylase)
O=C(C[C@@H]1CC[C@H]2[C@@H](COC[C@@H](O)CN2S(=O)(=O)c2ccccc2)O1)N1CCc2ccccc2C1	none (no result: PDI turbidity, PvdQ acylase)
Fc1ccccc1NC(=S)NCCc1cccc(Cl)c1	Cneo AK release 97.3
C[C@H]1CN([C@@H](C)CO)S(=O)(=O)c2ccc(C#Cc3ccccc3)cc2O[C@@H]1CN(C)S(=O)(=O)c1cn(C)cn1	none (no result: PDI turbidity, PvdQ acylase)
Cc1ccc(S(=O)(=O)N2CC[C@@H]3[C@H](CO)N(C)c4ccc(C#Cc5cccnc5)cc4[C@@H]32)cc1	none (no result: PDI turbidity, PvdQ acylase, ERp5 inh)
C/C(=N\Nc1ccc(S(=O)(=O)Nc2ccc(Cl)cc2)cc1[N+](=O)[O-])c1ccc(N2CCOCC2)cc1	miR122 inh 170.1 (no result: ERp5 inh)
O=C(Nc1ccc(S(=O)(=O)Nc2nccs2)cc1)c1cc(-c2ccccc2Cl)nc2ccccc12	miR122 inh 104.3 (no result: PglD inh, ERp5 inh, Cneo AK release)
COC(=O)c1ccc(/C=N/OCC(=O)NC2CCCCCCC2)cc1	miR122 inh 162.8 (no result: ERp5 inh)
Cc1cccc(-c2nn(-c3ccccc3)cc2C(=O)Nc2cccc(S(=O)(=O)NC3=NCCC3)c2)c1	miR122 inh 152
COc1ccc(-c2c(O)c(C#N)c(-c3ccccc3)n(-c3ccc(OC)cc3)c2=O)cc1	miR122 inh 97.2 (no result: ERp5 inh)
O=C(c1cccc(F)c1)N1C[C@H]2[C@@H](c3ccccc31)[C@H](CO)N2C(=O)c1ccc(F)cc1	none (no result: PDI turbidity, PvdQ acylase)
COc1ccccc1C(=O)/C=C/c1ccc(N2CCCCC2)c([N+](=O)[O-])c1	none
